Measurements taken from ChEMBL document CHEMBL1123026, “Preparation and antiarthritic and analgesic activity of 4,5-diaryl-2-(substituted thio)-1H-imidazoles and their sulfoxides and sulfones” (1985).

Tests used:
Assay type in all cases: functional
Rattus norvegicus [1] = assay: Effective dose determined against rat adjuvant arthritis after peroral administration; conditions: po
Method in brief: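 Male Lewis rats (130-150 g) given 0.1 mL Mycobacterium butyricum adjuvant (5 mg/mL in mineral oil) s.c. into the right hind paw; arthritis developed for 2 weeks. Groups of 10 matched for severity were dosed orally by gavage in PVA-acacia vehicle (10 mL/kg) for 7 days. Uninjected left paw volume was measured the day after the last dose. Percent decrease was calculated vs arthritic and nonarthritic controls. ED50 was read from a visually fitted semilog dose-response line.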

Mus musculus [2] = assay: Effective dose determined by mouse phenyl-p-benzoquinone writhing (PQW) assay after peroral administration; conditions: po
Method in brief: (§1)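 Fasted (17-21 h) female white mice, 5-20 per double-blind test, dosed orally with compound suspended in 1% methylcellulose. 0.20 mL aqueous 0.01% phenyl-p-benzoquinone given i.p. 6 min before a 10-min observation for stretching/writhing. ED50 (dose protecting 50% of mice) calculated by the moving-average method.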

Rattus norvegicus [3] = assay: Decrease in paw volume by the effect of compound at a dose of 100 mg/kg
Method in brief: (§2)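 Male Lewis rats (130-150 g) got 0.1 mL adjuvant (heat-killed Mycobacterium butyricum, 5 mg/mL in mineral oil) subplantar in the right hind paw and were left 2 weeks. Groups of 10 matched for severity were dosed orally by gavage (PVA-acacia vehicle, 10 mL/kg) for 7 days. Uninjected left hind paw volume was read the next day. % decrease = (arthritic control − treated)/(arthritic − nonarthritic control) × 100; Student's t-test.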

Rattus norvegicus [4] = assay: Decrease in paw volume was evaluated at dose 30 mg/kg; method in brief: as §2
Rattus norvegicus [5] = assay: Decrease in paw volume was evaluated at dose 9 mg/kg; method in brief: as §2
Rattus norvegicus [6] = assay: Decrease in paw volume was evaluated at dose 1 mg/kg; method in brief: as §2
Rattus norvegicus [7] = assay: Decrease in paw volume by the effect of compound at a dose of 75 mg/kg; method in brief: as §2
Mus musculus [8] = assay: Effective dose by mouse phenyl-p-benzoquinone writhing (PQW)assay after peroral administration; highest dose was tested; conditions: po; method in brief: as §1
Rattus norvegicus [9] = assay: Decrease in paw volume by the effect of compound at a dose of 50 mg/kg; method in brief: as §2
Rattus norvegicus [10] = assay: Decrease in paw volume was evaluated at dose 25 mg/kg; method in brief: as §2

Compound | ED50 (Rattus norvegicus [1]) [mg/kg] | ED50 (Mus musculus [2]) [mg/kg] | further results
COc1ccc(-c2nc(SC)[nH]c2-c2ccc(OC)cc2)cc1 | 4.5 | > 135 | –
COc1ccc(-c2nc(S(=O)(=O)C(F)(F)C(F)F)[nH]c2-c2ccc(OC)cc2)cc1 | 1.4 | – | –
O=S(=O)(CCC(F)(F)F)c1nc(-c2ccccc2)c(-c2ccccc2)[nH]1 | > 75 | > 135 | –
COc1ccc(-c2[nH]c(SC(F)(F)C(F)F)nc2-c2ccccc2)cc1 | 30 | > 130 | –
FC(F)C(F)(F)Sc1nc(-c2ccc(Cl)cc2)c(-c2ccc(Cl)cc2)[nH]1 | 0.33 | > 135 | –
O=S(=O)(c1nc(-c2ccccc2)c(-c2ccccc2)[nH]1)C(F)(F)C(F)F | 0.095 | – | –
CSc1nc(-c2ccc(F)cc2)c(-c2ccc(F)cc2)[nH]1 | 4 | > 130 | –
Fc1ccc(-c2[nH]c(SC(F)(F)C(F)F)nc2-c2ccc(Cl)cc2)cc1 | – | > 130 | –
Fc1ccc(-c2nc(SC(F)(F)C(F)F)[nH]c2-c2ccc(C(F)(F)F)cc2)cc1 | – | > 130 | –
FC(F)C(F)(F)Sc1nc(-c2ccc(C(F)(F)F)cc2)c(-c2ccccc2)[nH]1 | – | > 130 | –
Cc1ccc(-c2nc(SC(F)(F)C(F)F)[nH]c2-c2ccc(C)cc2)cc1 | 27 | > 130 | –
COc1ccc(-c2nc([S+]([O-])CC(F)(F)F)[nH]c2-c2ccc(OC)cc2)cc1 (stereo unspecified) | 11 | – | –
Cc1ccc(-c2[nH]c(S(C)(=O)=O)nc2-c2ccccc2)cc1 | – | > 130 | Decrease (Rattus norvegicus [3]): 45%
COc1ccc(-c2nc(SC(C)C)[nH]c2-c2ccc(OC)cc2)cc1 | – | – | Decrease (Rattus norvegicus [4]): 38%
COc1ccc(-c2nc([S+](C)[O-])[nH]c2-c2ccc(OC)cc2)cc1 (stereo unspecified) | 6.5 | > 135 | –
CS(=O)(=O)c1nc(-c2ccc(Cl)cc2)c(-c2ccc(Cl)cc2)[nH]1 | – | 3.7 | –
CCCC[S+]([O-])c1nc(-c2ccccc2)c(-c2ccccc2)[nH]1 (stereo unspecified) | > 100 | > 130 | –
COc1ccc(-c2nc(SC[S+](C)[O-])[nH]c2-c2ccc(OC)cc2)cc1 (stereo unspecified) | 52 | – | –
[O-][S+](CCC(F)(F)C(F)(F)F)c1nc(-c2ccccc2)c(-c2ccccc2)[nH]1 (stereo unspecified) | > 75 | > 130 | –
FC(Br)C(F)(F)Sc1nc(-c2ccccc2)c(-c2ccccc2)[nH]1 (stereo unspecified) | 11 | > 130 | –
CSc1nc(-c2ccc(C(F)(F)F)cc2)c(-c2ccc(C(F)(F)F)cc2)[nH]1 | – | > 130 | Decrease (Rattus norvegicus [5]): 29%
CSCSc1nc(-c2ccccc2)c(-c2ccccc2)[nH]1 | > 50 | > 130 | –
Fc1ccc(-c2nc(SC(F)F)[nH]c2-c2ccc(F)cc2)cc1 | – | > 130 | –
CCCS(=O)(=O)c1nc(-c2ccccc2)c(-c2ccccc2)[nH]1 | – | > 130 | Decrease (Rattus norvegicus [3]): 26%
FC(F)(F)Sc1nc(-c2ccc(Cl)c(Cl)c2)c(-c2ccccc2)[nH]1 | – | > 130 | –
FC(F)C(F)(F)Sc1nc(-c2ccc(Cl)cc2)c(-c2ccc(C(F)(F)F)cc2)[nH]1 | – | > 130 | Decrease (Rattus norvegicus [6]): 35%
CSc1nc(-c2ccc(C(F)(F)F)cc2)c(-c2ccccc2)[nH]1 | – | > 130 | Decrease (Rattus norvegicus [5]): 41%

Compound | ED50 (Rattus norvegicus [1]) [mg/kg] | ED50 (Mus musculus [2]) [mg/kg] | further results
C=CCS(=O)(=O)c1nc(-c2ccc(OC)cc2)c(-c2ccc(OC)cc2)[nH]1 | 10 | > 130 | –
FC(F)Sc1nc(-c2ccccc2)c(-c2ccccc2)[nH]1 | 27 | > 130 | –
FCC(F)(F)Sc1nc(-c2ccccc2)c(-c2ccccc2)[nH]1 | 2 | > 135 | –
CS(=O)(=O)c1nc(-c2ccc(F)cc2)c(-c2ccc(C(F)(F)F)cc2)[nH]1 | – | > 130 | –
[O-][S+](CCC(F)(F)F)c1nc(-c2ccccc2)c(-c2ccccc2)[nH]1 (stereo unspecified) | > 75 | > 130 | –
CSc1nc(-c2ccc(F)cc2)c(-c2ccc(C(F)(F)F)cc2)[nH]1 | – | > 130 | –
C[S+]([O-])c1nc(-c2cccc(F)c2)c(-c2ccccc2)[nH]1 (stereo unspecified) | – | > 130 | Decrease (Rattus norvegicus [3]): 67%
FC(F)(F)Sc1nc(-c2ccccc2)c(-c2ccccc2)[nH]1 | – | > 130 | Decrease (Rattus norvegicus [6]): 27%
COc1ccc(-c2[nH]c(SC(F)(F)C(F)F)nc2-c2ccc(F)cc2)cc1 | – | > 130 | –
CS(=O)(=O)c1nc(-c2ccc(F)cc2)c(-c2ccc(F)cc2)[nH]1 | – | > 130 | –
CCS(=O)(=O)c1nc(-c2ccccc2)c(-c2ccccc2)[nH]1 | – | > 135 | Decrease (Rattus norvegicus [3]): 32%
CS(=O)(=O)c1nc(-c2cccc(F)c2)c(-c2ccccc2)[nH]1 | – | > 130 | Decrease (Rattus norvegicus [7]): 32%
FC(F)C(F)(F)Sc1nc(-c2ccc(Cl)cc2)c(-c2ccccc2)[nH]1 | – | > 130 | –
FC(F)C(F)(F)Sc1nc(-c2ccccc2)c(-c2ccccc2)[nH]1 | 1.2 | – | ED50 (Mus musculus [8]): 81 mg/kg
FC(F)(F)CSc1nc(-c2ccc(Cl)cc2)c(-c2ccc(Cl)cc2)[nH]1 | 4 | > 130 | –
FC(F)(F)C(F)(F)CSc1nc(-c2ccccc2)c(-c2ccccc2)[nH]1 | – | > 135 | –
FC(F)C(F)(F)Sc1nc(-c2cccc(Cl)c2)c(-c2ccccc2)[nH]1 | – | > 130 | –
Fc1ccc(-c2nc(SC(F)(F)C(F)F)[nH]c2-c2ccccc2)cc1 | 0.18 | > 130 | –
FC(F)C(F)(F)Sc1nc(-c2ccc(Cl)c(Cl)c2)c(-c2ccccc2)[nH]1 | – | > 130 | –
CCSc1nc(-c2ccccc2)c(-c2ccccc2)[nH]1 | 100 | > 130 | –
CSc1nc(-c2ccc(Cl)cc2)c(-c2ccc(C(F)(F)F)cc2)[nH]1 | – | > 130 | –
CS(=O)(=O)c1nc(-c2ccc(Cl)cc2)c(-c2ccc(F)cc2)[nH]1 | – | > 130 | –
C[S+]([O-])c1nc(-c2cccc(Cl)c2)c(-c2ccccc2)[nH]1 (stereo unspecified) | – | > 130 | Decrease (Rattus norvegicus [7]): 77%
CCOc1ccc(-c2[nH]c(S(C)(=O)=O)nc2-c2ccccc2)cc1 | – | > 130 | Decrease (Rattus norvegicus [9]): 41%
COc1ccc(-c2[nH]c(SC)nc2-c2ccccc2)cc1 | – | > 130 | Decrease (Rattus norvegicus [10]): 35%
COc1ccc(-c2nc(SCC(F)(F)F)[nH]c2-c2ccc(OC)cc2)cc1 | 35 | > 135 | –
CS(=O)(=O)c1nc(-c2ccc(F)cc2)c(-c2ccccc2)[nH]1 | > 9 | – | ED50 (Mus musculus [8]): 135 mg/kg

Compound | ED50 (Rattus norvegicus [1]) [mg/kg] | ED50 (Mus musculus [2]) [mg/kg] | further results
COc1ccc(-c2nc([S+]([O-])CC(C)=O)[nH]c2-c2ccc(OC)cc2)cc1 (stereo unspecified) | 35 | – | ED50 (Mus musculus [8]): 135 mg/kg
COc1ccc(-c2nc(S(=O)(=O)C(C)C)[nH]c2-c2ccc(OC)cc2)cc1 | – | > 130 | –
CS(=O)(=O)c1nc(-c2ccc(Cl)cc2)c(-c2ccccc2)[nH]1 | – | > 130 | –
C[S+]([O-])c1nc(-c2ccc(F)cc2)c(-c2ccc(F)cc2)[nH]1 (stereo unspecified) | – | > 130 | –
O=S(=O)(CCC(F)(F)C(F)(F)F)c1nc(-c2ccccc2)c(-c2ccccc2)[nH]1 | > 75 | > 130 | –
CSc1nc(-c2cccc(F)c2)c(-c2ccccc2)[nH]1 | 75 | > 130 | –
COc1ccc(-c2nc(SCSC)[nH]c2-c2ccc(OC)cc2)cc1 | – | > 130 | Decrease (Rattus norvegicus [4]): 46%
CSc1nc(-c2ccc(C)cc2)c(-c2ccc(C)cc2)[nH]1 | – | > 130 | Decrease (Rattus norvegicus [10]): 26%
COc1ccc(-c2[nH]c(S(=O)(=O)C(F)(F)C(F)F)nc2-c2ccccc2Cl)cc1 | 6 | – | –
[O-][S+](CC(F)(F)C(F)(F)F)c1nc(-c2ccccc2)c(-c2ccccc2)[nH]1 (stereo unspecified) | > 75 | > 130 | –
CSc1ccc(-c2[nH]c(SC(F)(F)C(F)F)nc2-c2ccc(F)cc2)cc1 | 1.6 | > 108 | –
CS(=O)(=O)c1nc(-c2ccc(C(F)(F)F)cc2)c(-c2ccccc2)[nH]1 | – | > 130 | Decrease (Rattus norvegicus [9]): 32%
CS(=O)(=O)c1nc(-c2ccc(Cl)c(Cl)c2)c(-c2ccccc2)[nH]1 | – | > 130 | Decrease (Rattus norvegicus [9]): 59%
FC(F)C(F)(F)Sc1nc(-c2cccc(Cl)c2)c(-c2cccc(Cl)c2)[nH]1 | 1.2 | > 130 | –
CS(=O)(=O)c1nc(-c2ccc(Cl)cc2)c(-c2ccc(C(F)(F)F)cc2)[nH]1 | – | > 135 | –
CSc1nc(-c2ccc(Cl)cc2)c(-c2ccc(F)cc2)[nH]1 | – | > 130 | –
Fc1ccc(-c2nc(SC(F)(F)C(F)F)[nH]c2-c2ccc(F)cc2)cc1 | 0.05 | > 81 | –
CSc1nc(-c2ccc(Cl)cc2)c(-c2ccc(Cl)cc2)[nH]1 | 4 | > 135 | –
CCCCSc1nc(-c2ccccc2)c(-c2ccccc2)[nH]1 | > 75 | > 130 | –
COc1ccc(-c2nc(SCC(C)=O)[nH]c2-c2ccc(OC)cc2)cc1 | 10 | – | –
C[S+]([O-])c1nc(-c2ccc(Cl)c(Cl)c2)c(-c2ccccc2)[nH]1 (stereo unspecified) | – | > 130 | Decrease (Rattus norvegicus [9]): 46%
CSc1nc(-c2ccc(Cl)c(Cl)c2)c(-c2ccccc2)[nH]1 | – | > 130 | Decrease (Rattus norvegicus [10]): 62%
CCCCS(=O)(=O)c1nc(-c2ccccc2)c(-c2ccccc2)[nH]1 | > 100 | > 130 | –
Fc1cccc(-c2nc(SC(F)(F)C(F)F)[nH]c2-c2ccccc2)c1 | 2.5 | > 130 | –
O=S(=O)(CC(F)(F)C(F)(F)F)c1nc(-c2ccccc2)c(-c2ccccc2)[nH]1 | > 100 | > 130 | –
Cl.Nc1ccc(-c2[nH]c(S(=O)(=O)C(F)(F)C(F)F)nc2-c2ccc(F)cc2)cc1 | > 3 | – | –
